Measured values reported in ChEMBL document CHEMBL1154067, “Antiviral and cytotoxic activities of aminoarylazo compounds and aryltriazene derivatives” (Bioorg Med Chem, 2009).
The source made the active and inactive calls.

tested on: Human alphaherpesvirus 1; assay: Antiviral activity against HSV1 infected in Vero-76 cells after 3 days by plaque reduction assay; type: functional, organism-based; conditions: Human alphaherpesvirus 1, Vero 76, 72 h

Point of comparison: `CN(C)CCCN(/N=N/c1ccccc1)c1cccc(C(F)(F)F)c1`, EC50 14 µM. Against it:
- Cc1c(/N=N/c2cccc(C(F)(F)F)c2)ccc(NC[C@@H]2CCCN3CCCC[C@H]23)c1C — higher, > 80 µM
- c1ccc(CN/N=N/c2ccccc2)cc1 — higher, > 100 µM

tested on: not listed separately; assay: Cytotoxicity against MDBK cells after 48 to 96 hrs by MTT assay; type: cell-based, Bos taurus; conditions: cattle, MDBK cells
Summary of the method: (§1)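 Mock-infected cells in maintenance medium, MDBK at 6 × 10^5 and BHK at 1 × 10^6 cells/mL initial density, with or without serial compound dilutions. Run in parallel with antiviral assays. Viability by MTT after 48–96 h at 37 °C, 5% CO2. CC50 = concentration reducing viability 50%.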

Point of comparison: `CN(C)CCCN(/N=N/c1ccccc1)c1cccc(C(F)(F)F)c1`, CC50 38 µM. Against it:
- Nc1nc2c(ncn2COCCO)c(=O)[nH]1 [ACYCLOVIR] — higher, > 100 µM

same assay, conditions: cattle, mdbk

Point of comparison: `Cc1c(/N=N/c2cccc(C(F)(F)F)c2)ccc(NC[C@@H]2CCCN3CCCC[C@H]23)c1C`, CC50 52 µM. Against it:
- c1ccc(CN/N=N/c2ccccc2)cc1 — higher, > 100 µM

tested on: Coxsackievirus B2; assay: Antiviral activity against Coxsackie virus type B2 virus infected in african green monkey Vero-76 cells after 3 days by plaque reduction assay; type: functional, organism-based; conditions: Enterovirus B, Vero 76, 72 h
Summary of the method: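 Vero 76 cells seeded at 2 × 10^5 cells/well, grown overnight to confluence at 37 °C in 5% CO2, then infected at 50–100 PFU/well. Unadsorbed virus removed. Overlay of DMEM with 1% inactivated FCS and 0.75% methylcellulose, with or without serial compound dilutions. After 3 days at 37 °C, fixed and stained with crystal violet in PBS/50% ethanol; plaques counted. EC50 is the concentration reducing plaque number by 50%.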

`Nc1nc2c(ncn2COCCO)c(=O)[nH]1` [ACYCLOVIR] and `CN(C)CCCN(/N=N/c1ccccc1)c1cccc(C(F)(F)F)c1` cannot be ordered by EC50: greater than 100 µM for the first, no less than 20 µM for the second.

`Cc1c(/N=N/c2cccc(C(F)(F)F)c2)ccc(NC[C@@H]2CCCN3CCCC[C@H]23)c1C` and `c1ccc(CN/N=N/c2ccccc2)cc1` cannot be ordered by EC50: greater than 80 µM for the first, greater than 100 µM for the second.

tested on: not listed separately; assay: (§2) Cytotoxicity against african green monkey Vero 76 cells by crystal violet staining; type: cell-based; conditions: chlorocebus sabaeus, Vero 76 cells
Summary of the method: (§3)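 Mock-infected Vero 76 seeded at 4 × 10^5 cells/mL, run in parallel with plaque assays, with or without serial compound dilutions. Cell number of monolayers determined by crystal violet staining. CC50 = concentration reducing viable cell number 50%.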

Point of comparison: `CN(C)CCCN(/N=N/c1ccccc1)c1cccc(C(F)(F)F)c1`, CC50 20 µM. Against it:
- Nc1nc2c(ncn2COCCO)c(=O)[nH]1 [ACYCLOVIR] — higher, > 100 µM

tested on: Vero; assay: as §2; type: cell-based; conditions: chlorocebus sabaeus, vero; summary of the method: as §3

Point of comparison: `Cc1c(/N=N/c2cccc(C(F)(F)F)c2)ccc(NC[C@@H]2CCCN3CCCC[C@H]23)c1C`, CC50 80 µM. Against it:
- c1ccc(CN/N=N/c2ccccc2)cc1 — within 1.5-fold, 100 µM

tested on: Bovine viral diarrhea virus 1; assay: Antiviral activity against Bovine viral diarrhea virus infected in MDBK cells assessed as inhibition of virus-induced cytopathicity after 3 to 4 days by MTT assay; type: functional, organism-based; conditions: Bovine viral diarrhea virus isolates and strains

Point of comparison: `Cc1c(/N=N/c2cccc(C(F)(F)F)c2)ccc(NC[C@@H]2CCCN3CCCC[C@H]23)c1C`, EC50 7 µM. Against it:
- Nc1nc2c(ncn2COCCO)c(=O)[nH]1 [ACYCLOVIR] — higher, > 100 µM
- c1ccc(CN/N=N/c2ccccc2)cc1 — higher, > 100 µM
- CN(C)CCCN(/N=N/c1ccccc1)c1cccc(C(F)(F)F)c1 — higher, > 38 µM

tested on: Respiratory syncytial virus; assay: Antiviral activity against Respiratory syncytial virus A2 infected in Vero-76 cells after 5 days by plaque reduction assay; type: functional, organism-based; conditions: human respiratory syncytial virus, A2, Vero 76, 120 h

`Nc1nc2c(ncn2COCCO)c(=O)[nH]1` [ACYCLOVIR] and `CN(C)CCCN(/N=N/c1ccccc1)c1cccc(C(F)(F)F)c1` cannot be ordered by EC50: greater than 100 µM for the first, greater than 20 µM for the second.

`Cc1c(/N=N/c2cccc(C(F)(F)F)c2)ccc(NC[C@@H]2CCCN3CCCC[C@H]23)c1C` and `c1ccc(CN/N=N/c2ccccc2)cc1` cannot be ordered by EC50: greater than 80 µM for the first, greater than 100 µM for the second.

tested on: Human immunodeficiency virus 1; assay: Antiviral activity against HIV1 infected in human MT4 cells assessed as inhibition of virus-induced cytopathicity after 4 days by MTT assay; type: functional, organism-based; conditions: not given

In the case of `Cc1c(/N=N/c2cccc(C(F)(F)F)c2)ccc(NC[C@@H]2CCCN3CCCC[C@H]23)c1C`, the inhibition is reported as “inactive”.
With `c1ccc(CN/N=N/c2ccccc2)cc1` the inhibition was “inactive”.
With `CN(C)CCCN(/N=N/c1ccccc1)c1cccc(C(F)(F)F)c1` the inhibition was “inactive”.

tested on: Yellow fever virus; assay: Antiviral activity against Yellow fever virus infected in BHK-21 cells assessed as inhibition of virus-induced cytopathicity after 3 to 4 days by MTT assay; type: functional, organism-based; conditions: not given

`Nc1nc2c(ncn2COCCO)c(=O)[nH]1` [ACYCLOVIR] and `CN(C)CCCN(/N=N/c1ccccc1)c1cccc(C(F)(F)F)c1` cannot be ordered by EC50: greater than 100 µM for the first, no less than 49 µM for the second.

`Cc1c(/N=N/c2cccc(C(F)(F)F)c2)ccc(NC[C@@H]2CCCN3CCCC[C@H]23)c1C` and `c1ccc(CN/N=N/c2ccccc2)cc1` cannot be ordered by EC50: greater than 100 µM for the first, greater than 100 µM for the second.

tested on: Mammalian orthoreovirus 1; assay: Antiviral activity against Reovirus-1 infected in BHK-21 cells assessed as inhibition of virus-induced cytopathicity after 3 to 4 days by MTT assay; type: functional, organism-based; conditions: Mammalian orthoreovirus 1, BHK-21
Summary of the method: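 BHK-21 cells seeded at 5 × 10^4 cells/well, grown overnight to confluent monolayers at 37 °C in 5% CO2, then infected at m.o.i. 0.01 in serum-free medium. One hour later, MEM Earle's with 1% final inactivated FCS added, with or without serial compound dilutions. Viability read by MTT after 3–4 days at 37 °C. EC50 is the concentration giving 50% protection from cytopathogenicity.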

`Nc1nc2c(ncn2COCCO)c(=O)[nH]1` [ACYCLOVIR] and `CN(C)CCCN(/N=N/c1ccccc1)c1cccc(C(F)(F)F)c1` cannot be ordered by EC50: greater than 100 µM for the first, greater than 49 µM for the second.

`Cc1c(/N=N/c2cccc(C(F)(F)F)c2)ccc(NC[C@@H]2CCCN3CCCC[C@H]23)c1C` and `c1ccc(CN/N=N/c2ccccc2)cc1` cannot be ordered by EC50: greater than 100 µM for the first, greater than 100 µM for the second.

tested on: not listed separately; assay: (§4) Cytotoxicity against human MT4 cells after 96 hrs by MTT assay; type: cell-based; conditions: MT4 cells
Summary of the method: (§5)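 Exponentially growing mock-infected MT-4 seeded at 1 × 10^5 cells/mL in RPMI-1640 with 10% FCS, penicillin and streptomycin. Incubated with or without serial compound dilutions at 37 °C, 5% CO2. Viability by MTT after 96 h. CC50 = concentration reducing viability 50%.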

Point of comparison: `CN(C)CCCN(/N=N/c1ccccc1)c1cccc(C(F)(F)F)c1`, CC50 at 96 h 14 µM. Against it:
- Nc1nc2c(ncn2COCCO)c(=O)[nH]1 [ACYCLOVIR] — higher, > 100 µM

tested on: MT4; assay: as §4; type: cell-based; conditions: mt4, 96 h; summary of the method: as §5

Point of comparison: `Cc1c(/N=N/c2cccc(C(F)(F)F)c2)ccc(NC[C@@H]2CCCN3CCCC[C@H]23)c1C`, CC50 77 µM. Against it:
- c1ccc(CN/N=N/c2ccccc2)cc1 — 1.8-fold lower, 42 µM

tested on: Vesicular stomatitis virus; assay: Antiviral activity against Vesicular stomatitis virus after 2 days by plaque reduction assay; type: functional, organism-based; conditions: not given

In the case of `Cc1c(/N=N/c2cccc(C(F)(F)F)c2)ccc(NC[C@@H]2CCCN3CCCC[C@H]23)c1C`, the Activity is reported as “inactive”.
For `c1ccc(CN/N=N/c2ccccc2)cc1`, the Activity was “inactive”.
With `CN(C)CCCN(/N=N/c1ccccc1)c1cccc(C(F)(F)F)c1` the Activity was “inactive”.

tested on: Poliovirus 1; assay: Antiviral activity against Human poliovirus 1 strain Sabin after 2 days by plaque reduction assay; type: functional; conditions: not given

In the case of `Cc1c(/N=N/c2cccc(C(F)(F)F)c2)ccc(NC[C@@H]2CCCN3CCCC[C@H]23)c1C`, the Activity is reported as “inactive”.

same assay, conditions: Enterovirus C, 48 h

`Nc1nc2c(ncn2COCCO)c(=O)[nH]1` [ACYCLOVIR] and `CN(C)CCCN(/N=N/c1ccccc1)c1cccc(C(F)(F)F)c1` cannot be ordered by EC50: greater than 100 µM for the first, greater than 20 µM for the second.

Compound `c1ccc(CN/N=N/c2ccccc2)cc1` has an EC50 greater than 100 µM.

tested on: not listed separately; assay: Cytotoxicity against hamster BHK21 cells assessed as reduction in cell viability after 48 to 96 hrs by MTT assay; type: cell-based, Mesocricetus auratus, BHK-21; conditions: BHK21 cells; summary of the method: as §1

Point of comparison: `CN(C)CCCN(/N=N/c1ccccc1)c1cccc(C(F)(F)F)c1`, CC50 49 µM. Against it:
- Nc1nc2c(ncn2COCCO)c(=O)[nH]1 [ACYCLOVIR] — higher, > 100 µM

same assay, conditions: bhk-21

`Cc1c(/N=N/c2cccc(C(F)(F)F)c2)ccc(NC[C@@H]2CCCN3CCCC[C@H]23)c1C` and `c1ccc(CN/N=N/c2ccccc2)cc1` cannot be ordered by CC50: no less than 100 µM for the first, greater than 100 µM for the second.

tested on: Vaccinia virus; assay: Antiviral activity against Vaccinia virus after 3 days by plaque reduction assay; type: functional, organism-based; conditions: Orthopoxvirus vaccinia

For `Cc1c(/N=N/c2cccc(C(F)(F)F)c2)ccc(NC[C@@H]2CCCN3CCCC[C@H]23)c1C`, the Activity was “inactive”.
With `c1ccc(CN/N=N/c2ccccc2)cc1` the Activity was “inactive”.
In the case of `CN(C)CCCN(/N=N/c1ccccc1)c1cccc(C(F)(F)F)c1`, the Activity is reported as “inactive”.
